Active and inactive are the calls of the source. No cut-off for these calls is given here.
Experiments:
[1] = target: Histone-lysine N-methyltransferase PRDM9 (Homo sapiens) (UniProt Q9NQV7); experiment: Binding affinity to PRDM9 (unknown origin) assessed as thermal stability by measuring change in melting temperature at 250 uM by SYPRO orange dye based differential scanning fluorimetry
In short: (§1)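 DSF with 250 μM compound; proteins at 0.02 mg mL⁻¹ final in 0.1 M HEPES pH 7.5, 150 mM NaCl with 2 mM SAM; ΔTm (Tm ligand − Tm apo) above 2 °C taken as binding.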

[2] = target: Histone-lysine N-methyltransferase PRDM7 (Homo sapiens) (UniProt Q9NQW5); experiment: Binding affinity to PRDM7 (unknown origin) assessed as thermal stability by measuring change in melting temperature at 250 uM by SYPRO orange dye based differential scanning fluorimetry; in short: as §1
Chain of Histone-lysine N-methyltransferase PRDM7 (Homo sapiens) (Q9NQW5 whole entry): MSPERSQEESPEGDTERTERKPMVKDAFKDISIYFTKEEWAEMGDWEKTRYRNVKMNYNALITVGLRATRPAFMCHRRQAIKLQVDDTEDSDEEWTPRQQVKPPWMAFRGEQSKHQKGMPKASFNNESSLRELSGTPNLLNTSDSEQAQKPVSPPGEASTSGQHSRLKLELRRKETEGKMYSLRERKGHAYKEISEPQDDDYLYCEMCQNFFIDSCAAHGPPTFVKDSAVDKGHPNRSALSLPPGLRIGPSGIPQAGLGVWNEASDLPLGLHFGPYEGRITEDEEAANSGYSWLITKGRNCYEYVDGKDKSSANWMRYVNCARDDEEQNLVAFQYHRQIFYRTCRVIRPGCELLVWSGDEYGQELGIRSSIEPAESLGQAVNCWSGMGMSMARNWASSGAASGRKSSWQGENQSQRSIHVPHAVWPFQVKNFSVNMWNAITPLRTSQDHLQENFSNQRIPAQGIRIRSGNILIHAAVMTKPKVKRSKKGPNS

[3] = target: Histone-lysine N-methyltransferase PRDM9 (Homo sapiens) (UniProt Q9NQV7); experiment: Inhibition of PRDM9 (unknown origin) at 1 to 10 uM; conditions: dose 1-10 µM
[4] = target: Mu-type opioid receptor (Homo sapiens) (UniProt P35372); experiment: Agonist activity at MOR receptor (unknown origin) by Glo Sensor assay; type: functional
Chain of Mu-type opioid receptor (Homo sapiens) (P35372 whole entry): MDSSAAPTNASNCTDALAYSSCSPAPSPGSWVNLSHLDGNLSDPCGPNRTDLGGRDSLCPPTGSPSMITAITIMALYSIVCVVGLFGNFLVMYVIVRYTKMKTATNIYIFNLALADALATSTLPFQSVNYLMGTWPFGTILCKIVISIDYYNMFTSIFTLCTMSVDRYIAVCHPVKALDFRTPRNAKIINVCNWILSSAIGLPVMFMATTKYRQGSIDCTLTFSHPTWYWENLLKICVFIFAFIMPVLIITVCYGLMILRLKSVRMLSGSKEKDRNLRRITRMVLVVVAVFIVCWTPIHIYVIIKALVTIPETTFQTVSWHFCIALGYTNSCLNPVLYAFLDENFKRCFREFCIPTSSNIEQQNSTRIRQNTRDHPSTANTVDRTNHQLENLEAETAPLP

[5] = target: Alpha-2B adrenergic receptor (Homo sapiens) (UniProt P18089); experiment: Agonist activity at adrenergic alpha 2b receptor (unknown origin) by Glo Sensor assay; type: functional
Chain of Alpha-2B adrenergic receptor (Homo sapiens) (P18089 whole entry): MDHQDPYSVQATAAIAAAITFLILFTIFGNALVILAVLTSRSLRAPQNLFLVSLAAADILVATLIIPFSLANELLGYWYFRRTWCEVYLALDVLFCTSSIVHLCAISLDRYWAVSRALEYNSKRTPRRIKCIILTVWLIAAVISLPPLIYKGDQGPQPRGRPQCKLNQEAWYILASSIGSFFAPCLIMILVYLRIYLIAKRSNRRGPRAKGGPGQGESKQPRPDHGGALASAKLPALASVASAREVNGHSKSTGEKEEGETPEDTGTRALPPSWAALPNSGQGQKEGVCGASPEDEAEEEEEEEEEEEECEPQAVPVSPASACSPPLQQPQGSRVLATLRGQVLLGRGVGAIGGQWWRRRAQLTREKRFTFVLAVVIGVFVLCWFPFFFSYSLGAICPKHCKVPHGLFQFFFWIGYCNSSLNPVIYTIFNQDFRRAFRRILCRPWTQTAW

[6] = target: Muscarinic acetylcholine receptor M2 (Homo sapiens) (UniProt P08172); experiment: Agonist activity at muscarinic M2 receptor (unknown origin) by Glo Sensor assay; type: functional
Chain of Muscarinic acetylcholine receptor M2 (Homo sapiens) (P08172 whole entry): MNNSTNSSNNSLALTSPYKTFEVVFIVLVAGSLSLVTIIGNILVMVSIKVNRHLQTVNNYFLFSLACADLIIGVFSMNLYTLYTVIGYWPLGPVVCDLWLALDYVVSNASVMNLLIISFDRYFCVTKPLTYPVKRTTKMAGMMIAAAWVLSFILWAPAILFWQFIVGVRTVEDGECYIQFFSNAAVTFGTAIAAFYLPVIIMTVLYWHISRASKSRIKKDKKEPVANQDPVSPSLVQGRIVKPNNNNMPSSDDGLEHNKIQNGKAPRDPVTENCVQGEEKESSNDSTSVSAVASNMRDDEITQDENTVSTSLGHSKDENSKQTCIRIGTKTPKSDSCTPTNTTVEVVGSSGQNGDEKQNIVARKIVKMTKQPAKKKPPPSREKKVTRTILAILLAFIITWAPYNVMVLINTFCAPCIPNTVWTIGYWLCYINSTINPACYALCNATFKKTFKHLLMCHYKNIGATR

[7] = target: Histamine H3 receptor (Homo sapiens) (UniProt Q9Y5N1); experiment: Agonist activity at Histamine H3 (unknown origin) by Glo Sensor assay; type: functional
Chain of Histamine H3 receptor (Homo sapiens) (Q9Y5N1 whole entry): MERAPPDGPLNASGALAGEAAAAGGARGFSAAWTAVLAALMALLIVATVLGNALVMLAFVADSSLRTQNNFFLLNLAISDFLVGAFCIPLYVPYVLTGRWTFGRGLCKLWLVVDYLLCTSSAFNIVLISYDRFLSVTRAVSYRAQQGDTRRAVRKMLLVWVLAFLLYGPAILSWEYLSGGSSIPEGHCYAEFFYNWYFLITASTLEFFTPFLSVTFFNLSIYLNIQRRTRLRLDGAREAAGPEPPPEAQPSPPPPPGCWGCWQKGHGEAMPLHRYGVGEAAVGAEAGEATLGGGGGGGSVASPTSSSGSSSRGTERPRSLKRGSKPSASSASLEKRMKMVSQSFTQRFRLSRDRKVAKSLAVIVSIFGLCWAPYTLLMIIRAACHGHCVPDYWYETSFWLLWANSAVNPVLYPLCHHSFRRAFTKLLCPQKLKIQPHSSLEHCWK

[8] = target: Mu-type opioid receptor (Homo sapiens) (UniProt P35372); experiment: Antagonist activity against MOR receptor (unknown origin) by Glo Sensor assay; type: functional
[9] = target: Alpha-2B adrenergic receptor (Homo sapiens) (UniProt P18089); experiment: Antagonist activity against adrenergic alpha 2b receptor (unknown origin) by Glo Sensor assay; type: functional
[10] = target: Muscarinic acetylcholine receptor M2 (Homo sapiens) (UniProt P08172); experiment: Antagonist activity against muscarinic M2 receptor (unknown origin) by Glo Sensor assay; type: functional
[11] = target: Histone-lysine N-methyltransferase PRDM9 (Homo sapiens) (UniProt Q9NQV7); experiment: Inhibition of PRDM9 (unknown origin) in presence of SAH
[12] = target: Histone-lysine N-methyltransferase PRDM9 (Homo sapiens) (UniProt Q9NQV7); experiment: Binding affinity to PRDM9 (unknown origin) (195 to 415 residues) at 20 uM measured at 60 to 120 secs in presence of SAH by surface plasmon resonance assay; conditions: time 60-120 sec
[13] = target: Histone-lysine N-methyltransferase PRDM9 (Homo sapiens) (UniProt Q9NQV7); experiment: Inhibition of FLAG tagged PRDM9 transfected in HEK293T cells assessed as reduction in trimethylation of ectopic H3K4 measured after 20 hrs by Western blot analysis; type: cell-based; conditions: dose <= 10.0 µM
[14] = target: Histone-lysine N-methyltransferase PRDM9 (Homo sapiens) (UniProt Q9NQV7); experiment: Inhibition of FLAG tagged PRDM9 transfected in HEK293T cells assessed as reduction in trimethylation of endogenous H3K4 measured after 20 hrs by Western blot analysis; type: cell-based; conditions: dose <= 10.0 µM
[15] = tested on: SK-MM-2; experiment: Cytotoxicity against human SK-MM-2 cells at upto 30 uM measured for 3 to 6 days by celltiter glo assay; type: functional, cell-based; conditions: time 3-6 day
[16] = tested on: HEK-293T; experiment: Cytotoxicity against HEK293T cells at 3 uM measured after 24 hrs by IncuCyte zoom live-cell imaging analysis; type: toxicity, cell-based; conditions: human
In short: (§2)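 HEK293T cells seeded, treated next day with compound for 1 day; cell number counted by live-cell imaging after Vybrant DyeCycle Green staining; mean ± sd, n = 3.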

[17] = tested on: HEK-293T; experiment: Cytotoxicity against HEK293T cells at 10 uM measured after 24 hrs by IncuCyte zoom live-cell imaging analysis; type: toxicity, cell-based; conditions: human; in short: as §2
[18] = tested on: HEK-293T; experiment: Cytotoxicity against HEK293T cells at 3 uM measured after 4 days by IncuCyte zoom live-cell imaging analysis; type: toxicity, cell-based; conditions: human, 96 h, time 4 day
[19] = tested on: HEK-293T; experiment: Cytotoxicity against HEK293T cells at 10 uM measured after 4 days by IncuCyte zoom live-cell imaging analysis; type: toxicity, cell-based; conditions: human, 96 h, time 4 day
[20] = target: Histone-lysine N-methyltransferase PRDM9 (Homo sapiens) (UniProt Q9NQV7); experiment: Inhibition of FLAG tagged PRDM9 transfected in human MCF7 cells cotransfected with H3-GFP assessed as inhibition of trimethylation H3K4 at upto 10 uM measured after 20 hrs by Western blot analysis; type: cell-based
[21] = tested on: MCF7; experiment: Cytotoxicity against human MCF7 cells assessed as reduction in cell viability at 10 uM measured on day 5 by IncuCyte zoom live-cell imaging analysis; type: functional, cell-based; conditions: time 5.0 day
In short: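 MCF7 cells seeded, treated next day with 10 μM compound in a 5-day proliferation assay; cell number counted by live-cell imaging after Vybrant DyeCycle Green staining.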

[22] = tested on: RPMI-8226; experiment: Cytotoxicity against human RPMI-8226 cells at upto 30 uM measured for 3 to 6 days by celltiter glo assay; type: functional, cell-based; conditions: time 3-6 day
[23] = tested on: CAL-85-1; experiment: Cytotoxicity against human CAL-85-1 cells at upto 30 uM measured for 3 to 6 days by celltiter glo assay; type: functional, cell-based; conditions: time 3-6 day
[24] = tested on: HCC1806; experiment: Cytotoxicity against human HCC1806 cells at upto 30 uM measured for 3 to 6 days by celltiter glo assay; type: functional, cell-based; conditions: time 3-6 day
[25] = tested on: MDA-MB-436; experiment: Cytotoxicity against human MDA-MB-436 cells at upto 30 uM measured for 3 to 6 days by celltiter glo assay; type: functional, cell-based; conditions: time 3-6 day
[26] = tested on: HCC1143; experiment: Cytotoxicity against human HCC1143 cells at upto 30 uM measured for 3 to 6 days by celltiter glo assay; type: functional, cell-based; conditions: time 3-6 day
[27] = tested on: Histone-lysine N-methyltransferase PRDM9 (Homo sapiens), Q9NQV7 [UNDEFINED MUTATION]; experiment: Inhibition of PRDM9 mutant (unknown origin) expressed in […] cells assessed as reduction in H3k4me3 expression at TSS region of endogenous chromatin at 2.5 to 10 uM measured after 48 hrs by ChIP qPCR analysis; type: cell-based; conditions: HEK293T, dose 2.5-10 µM
Chain of Histone-lysine N-methyltransferase PRDM9 (Homo sapiens), Q9NQV7 [UNDEFINED MUTATION] (Q9NQV7 whole entry, looked up, change not shown): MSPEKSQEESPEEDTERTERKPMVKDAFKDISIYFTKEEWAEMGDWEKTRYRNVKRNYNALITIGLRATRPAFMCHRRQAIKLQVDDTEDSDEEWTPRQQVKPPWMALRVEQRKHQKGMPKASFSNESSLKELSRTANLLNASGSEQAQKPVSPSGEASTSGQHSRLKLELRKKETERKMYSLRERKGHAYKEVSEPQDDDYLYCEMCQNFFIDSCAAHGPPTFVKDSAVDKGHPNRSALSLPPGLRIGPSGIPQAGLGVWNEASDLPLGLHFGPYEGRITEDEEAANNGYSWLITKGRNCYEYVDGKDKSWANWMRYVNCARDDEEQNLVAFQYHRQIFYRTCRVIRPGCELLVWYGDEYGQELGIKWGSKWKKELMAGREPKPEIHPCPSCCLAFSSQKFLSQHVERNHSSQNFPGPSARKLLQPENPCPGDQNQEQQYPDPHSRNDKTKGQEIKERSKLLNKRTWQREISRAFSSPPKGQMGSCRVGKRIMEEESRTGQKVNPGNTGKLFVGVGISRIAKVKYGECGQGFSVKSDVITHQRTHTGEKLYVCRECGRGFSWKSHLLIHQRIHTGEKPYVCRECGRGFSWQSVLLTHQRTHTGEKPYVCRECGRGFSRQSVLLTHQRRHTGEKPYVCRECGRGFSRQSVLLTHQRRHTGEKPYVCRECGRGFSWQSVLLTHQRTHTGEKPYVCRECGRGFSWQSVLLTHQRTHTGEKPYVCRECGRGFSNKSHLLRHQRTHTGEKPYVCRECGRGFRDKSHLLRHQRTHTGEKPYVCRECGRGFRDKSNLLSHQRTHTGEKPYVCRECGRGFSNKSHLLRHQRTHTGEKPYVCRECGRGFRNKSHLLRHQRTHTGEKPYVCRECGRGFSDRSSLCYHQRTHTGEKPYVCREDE
In short: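 HEK293T cells transfected with empty vector, wild-type or catalytically dead PRDM9 and treated with 0.1% DMSO or compound for 48 h; formaldehyde fixed, sonicated chromatin (50 μg) immunoprecipitated with anti-H3K4me3 or anti-H3; qPCR at PRDM9-bound and control loci; mean ± s.d. of technical replicates, representative of two experiments.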

[28] = tested on: Spermatocyte; experiment: Induction of meiotic defect in wild type mouse spermatocyte assessed as non homologous synapsis by SYCP1/SYCP3 staining based immunofluorescence assay; type: functional, cell-based
[29] = tested on: Spermatocyte; experiment: Induction of meiotic defect in wild type mouse spermatocyte assessed as effect on paring of chromosomal homolog by SYCP1/SYCP3 staining based immunofluorescence assay; type: functional, cell-based

Chain of Histone-lysine N-methyltransferase PRDM9 (Homo sapiens) (Q9NQV7 whole entry, the tested form may be a part): as the sequence (Q9NQV7 whole entry, looked up, change not shown) above

In the case of COc1cc(OC)cc(-c2noc(N3CCN(C)C4(CCN(c5ccnc(C)c5)CC4)C3)n2)c1, the ΔTm [1] is reported as greater than 2 °C, the ΔTm [2] is reported as greater than 2 °C and the inhibition [3] is reported as “Active”. For the same compound, the Activity [4] was “inactive”, the Activity [5] was “inactive” and the Activity [6] was “inactive”. For the same compound, the Activity [7] was “inactive”, the Activity [8] was “inactive” and the Activity [9] was “inactive”. For the same compound, the Activity [10] was “inactive”, the inhibition [11] was “inactive” and the Activity [12] was “inactive”. For the same compound, the inhibition [13] was “Dose-Dependent Effect”, the inhibition [14] was “Dose-Dependent Effect” and the Activity [15] was “inactive”. For the same compound, the Activity [16] was “Non-Toxic”, the Activity [17] was “Toxic” and the Activity [18] was “Non-Toxic”. The Activity [19] was “Toxic”, the inhibition [20] was “Active” and the Activity [21] was “inactive”. The Activity [22] was “inactive”, the Activity [23] was “inactive” and the Activity [24] was “inactive”. The Activity [25] was “inactive”, the Activity [26] was “inactive” and the inhibition [27] was “inactive”. The Activity [28] was “Active” and the Activity [29] was “Active”.
